TCR CD3 inh: inhibitors of human TCR-CD3 interaction, primary screen, biochemical, fluorescence, TAMRA-labeled TCR probe. T-cell receptor (TCR). inhibition, % at 9.4 µM. 360,000 compounds, 0.37% hits; in the data active = inhibition above about 19%;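 also: recombinant mutant TCR 2C K166C tagged with TAMRA read by polarization; 0% = receptor in buffer alone and 100% = receptor with positive control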
HTRA1 inh: HTRA1 serine protease inhibitors, primary screen, biochemical, fluorescence polarization, HTS; Q92743; recombinant HTRA1, FP-rhodamine activity-based probe; inhibition, % at 5.96 µM; 340,000 compounds, 0.5% hits; AID 504803, 2011; in the data active = inhibition above about 36%;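 also: 0% = enzyme with DMSO and 100% = wells lacking enzyme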
ATG4B inh: ATG4B protease inhibitors, primary screen, biochemical, fluorescence, uHTS; Cysteine protease ATG4B (Homo sapiens), Q9Y4P1; ATG4B cleavage of LC3-PLA2, NBD-HPC fluorescence, 1 h; inhibition, % at 8.33 µM; 340,000 compounds, 0.51% hits; in the data active = inhibition above about 40%
ABHD4 inh: ABHD4 inhibitors, primary screen, biochemical, fluorescence polarization, mouse. inhibition, % at 8.92 µM. 370,000 compounds, 0.54% hits. purified mABHD4, FP-Rh probe fluorescence polarization;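 active = inhibition exceeding the mean over every tested compound plus 3 SD, cut at about 30% in these data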;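 also: 0% = plate median of compound wells and 100% = S159A mutant with DMSO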
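Assay system: mouse ABHD4 enzyme, wild type / Also added: fluorescent activity-based probe FP-Rh / Doses: single nominal dose of 8.92 µM, 0.89% DMSO final / Timing: 45 min compound pre-incubation plus 60 min probe step, 25 °C / Signal: FP readout, ex 525 nm / em 598 nm / Control set: S159A mutant/DMSO as 100%, compound-well median as 0%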
PRMT1 inh: PRMT1 methyltransferase inhibitors, primary screen, biochemical, fluorescence polarization. recombinant PRMT1, activity-based probe fluorescence polarization. 370,000 compounds, 1.3% hits. AID 652257, 2013. inhibition, % at 2.79 µM. Protein arginine N-methyltransferase 1 (Homo sapiens), Q99873;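 active = inhibition above about 21% made by adding two undisclosed values, limit read from the data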
Target sequence (Q99873 whole entry, looked up): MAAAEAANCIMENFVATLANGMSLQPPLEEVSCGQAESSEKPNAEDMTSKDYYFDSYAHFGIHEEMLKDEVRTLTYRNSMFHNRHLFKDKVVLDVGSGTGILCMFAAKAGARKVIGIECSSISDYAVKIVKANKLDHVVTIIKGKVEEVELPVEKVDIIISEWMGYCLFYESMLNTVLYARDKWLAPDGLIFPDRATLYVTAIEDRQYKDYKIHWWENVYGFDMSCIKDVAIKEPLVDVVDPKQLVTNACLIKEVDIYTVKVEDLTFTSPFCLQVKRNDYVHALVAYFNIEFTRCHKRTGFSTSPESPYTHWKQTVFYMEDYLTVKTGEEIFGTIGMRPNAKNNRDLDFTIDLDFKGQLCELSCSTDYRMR
SIAE inh: human SIAE inhibitors, primary screen, biochemical, fluorescence polarization, FP-Rh probe, 1536-well HTS; SIAE FP-Rh probe binding; inhibition, % at 9.66 µM; Sialate O-acetylesterase (Homo sapiens), Q9HAT2; 370,000 compounds, 0.69% hits;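 active = inhibition above a cutoff: mean of compounds within the control limits plus 3 SD of those, cut at about 17% in these data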;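 also: 0% = plate median of compound wells and 100% = probe without SIAE protein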
SIAE confirm: human SIAE inhibitors, retest, confirmation, biochemical, fluorescence polarization, FP-Rh probe, triplicate. shares compounds with SIAE inh. 2,300 compounds, 13% hits. SIAE FP-Rh activity-based probe. inhibition, % at 9.66 µM;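 active = mean inhibition of the replicates above the hit cutoff set in the primary screen, cut at about 17% in these data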;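 also: 0% = SIAE with DMSO and probe and 100% = probe without SIAE; inhibitors lower polarization as more probe stays unbound to SIAE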
* marks the source's active call; other numbers are inactive results; x = no result shown. Shown are actives, neighbours in structure and some others; about 2.9% of the full set was active somewhere.

SMILES	TCR CD3 inh	HTRA1 inh	ATG4B inh	ABHD4 inh	PRMT1 inh	SIAE inh	SIAE confirm
CCc1cccc(C)c1NC(=O)COC(=O)c1cc([N+](=O)[O-])ccc1N1CCOCC1	1	4	-4	5	-3	19*	0
CC1(C)CC(=O)C(C=Nc2ccc(O)cc2)=C(O)C1	8	2	0	26	5	-6	x
COc1ccc(C(CC(=O)O)NC(=O)COc2ccc(C)cc2)cc1OC (configuration not stated)	-7	2	2	-4	3	19*	-9
CCc1nc2ccc(C(=O)NCCc3ccccn3)cn2c1N(C)Cc1ccc(N(C)C)cc1	-2	x	x	3	2	23*	4
COc1cc(/C=C/C(=O)O)cc(S(=O)(=O)N2CCc3ccccc32)c1OC	-1	-2	-8	4	-3	19*	-6
COc1ccc2c(c1)CCc1sc(NC(=O)c3ccc(C)cc3)nc1-2	4	-9	11	10	-2	18*	1
COc1ccc(-c2cc(C(F)(F)F)nc(N3CCCCC3)n2)cc1OC	5	2	-11	2	1	19*	-4
O=C(CCc1ccccc1)N[C@H]1[C@H](O)CCC[C@@]12C(=O)N(Cc1ccccc1)c1ccc(-c3ccccc3)cc12	x	x	x	-11	-1	-1	x
CC(=O)Nc1ncc2c(n1)CC(c1ccco1)CC2=O (configuration not stated)	5	1	-8	3	0	3	x
COc1cc(-n2c(C)cc(O)cc2=O)ccc1Cl	-1	x	x	-6	-1	3	x
CCOc1cc(/C=N/NC(=O)c2cccc([N+](=O)[O-])c2)ccc1OS(=O)(=O)c1ccccc1	18	-6	-23	15	2	22*	-8
Cc1ccc2[nH]c3ccccc3c(=O)c2c1	-8	-2	5	9	3	-2	x
C[C@@H]1CN([C@H](C)CO)C(=O)c2cc(Br)cnc2O[C@@H]1CN(C)C(=O)c1cccc(F)c1	1	1	x	0	-3	17*	2
CCOc1ccc(CCNS(=O)(=O)c2cccc3nsnc23)cc1OCC	7	6	11	6	1	17*	-1
Cc1cc(C)cc(C(=O)OCCN(C)C2CN(Cc3cn(Cc4ccccc4C(F)(F)F)nn3)S(=O)(=O)C2)c1 (configuration not stated)	x	x	x	-8	-1	-3	x
CC1=NN2C(=N)/C(=C\c3cc(C)n(-c4cccc(C)c4)c3C)C(=O)N=C2S1	-10	3	17	-2	4	-4	x
Cc1ccccc1-c1cccc2c3c([nH]c12)[C@@H]1C[C@H]2[C@@H](CN1CC3)[C@H](C)ON2C	x	x	x	5	0	-1	x
CC(=O)Nc1ccc(O)cc1[N+](=O)[O-]	-2	-1	0	-4	-1	20*	-3
CC(=O)Nc1sc2c(c1-c1nc3ccccc3s1)CCOC2	x	x	x	-5	12	-5	x
COc1ccc(NC(=O)Nc2nc(C(N)Cc3ccc(C(F)(F)F)cc3)cs2)cc1 (configuration not stated)	-6	x	x	26	-3	29*	16
COc1ccc(NC(=O)c2coc(C)c2)cc1	-2	-2	-3	3	3	19*	-1
CCOC(=O)Cc1csc(NC(=O)NC2(C(F)(F)F)Oc3ccc(Cl)cc3O2)n1 (configuration not stated)	9	16	2	17	3	-4	x
COc1ccc(-n2c(Cc3cccn3C)nnc2SCC(=O)Nc2nccs2)cc1	0	7	-3	0	7	17*	3
Cc1cc(C)cc(N=Cc2ccc([N+](=O)[O-])s2)c1	-2	17	-5	9	1	0	x
COc1ccc(NC(=O)C(CCCCNC(=O)OC(C)(C)C)NC2(C(=O)NCCc3c[nH]c4ccccc34)CCCCC2)cc1 (configuration not stated)	x	x	x	-8	0	8	x

Screening data as filed in PubChem.
